The values below come from ChEMBL document CHEMBL2331413, “Novel in vivo active anti-malarials based on a hydroxy-ethyl-amine scaffold” (Bioorg Med Chem Lett, 2013).

pIC50: −log10 of the molar value. Active and inactive are the calls of the source. The rule behind the calls is not given here.

Series [1] deals with Plasmodium falciparum. Nature of the series: Antimalarial activity against chloroquine-resistant Plasmodium falciparum K1 infected in RBC by [3H]hypoxanthine incorporation assay in presence of 0.5 % albumax. In kind it is functional, organism-based.
For series [2], the system named is Plasmodium falciparum. In words: Antimalarial activity against chloroquine-sensitive Plasmodium falciparum NF54 infected in RBC after 72 hrs by [3H]hypoxanthine incorporation assay in presence of 0.5 % albumax. In kind it is functional, organism-based.
Series [3] concerns Plasmodium falciparum. In words: Antimalarial activity against chloroquine-sensitive Plasmodium falciparum NF54 infected in RBC after 24 hrs by [3H]hypoxanthine incorporation assay in presence of 0.5 % albumax. It counts as functional, organism-based.
Series [4] relates to Plasmodium falciparum. Nature of the series: Antimalarial activity against chloroquine-resistant Plasmodium falciparum K1 infected in RBC by [3H]hypoxanthine incorporation assay in presence of 50 % serum. It counts as functional, organism-based.
Series [5] concerns Plasmodium falciparum. In words: Antimalarial activity against chloroquine-sensitive Plasmodium falciparum NF54 infected in RBC after 72 hrs by [3H]hypoxanthine incorporation assay in presence of 50 % serum. In kind it is functional, organism-based.
For series [6], the system named is Plasmodium falciparum. In words: Antimalarial activity against chloroquine-sensitive Plasmodium falciparum NF54 infected in RBC after 48 hrs by [3H]hypoxanthine incorporation assay in presence of 0.5 % albumax. It counts as functional, organism-based.
Series [7] relates to Plasmodium berghei. Nature of the series: Antimalarial activity against GFP-transfected Plasmodium berghei ANKA in mouse blood assessed as inhibition of schizont maturation compound incubated for 16 hrs followed by 8 hrs of [3H]hypoxanthine incorporation. It counts as functional, organism-based.
Series [8] deals with Plasmodium berghei. Nature of the series: Antimalarial activity against GFP-transfected Plasmodium berghei ANKA in mouse blood assessed as inhibition of schizont maturation after 48 hrs by [3H]hypoxanthine incorporation assay relative to control. It counts as functional, organism-based.
Series [9] concerns Plasmodium berghei. Nature of the series: Antimalarial activity against GFP-transfected Plasmodium berghei ANKA in mouse blood assessed as inhibition of schizont maturation after 72 hrs by [3H]hypoxanthine incorporation assay. It counts as functional, organism-based.
The subject of series [10] is Plasmodium berghei. In words: Antimalarial activity against GFP-transfected Plasmodium berghei ANKA infected in mouse assessed as increase in host survival time at 100 mg/kg, po administered as single dose […]. It counts as functional. In short, it runs like this: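 P. berghei-infected mouse model; a single oral dose of 100 mg/kg. Parasitemia was expressed relative to untreated control animals. Mean survival time in days was compared with that of untreated mice.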
A general note: Flow cytometry measures light scatter and fluorescence of single cells or particles in a stream.

The test system of series [11] is Plasmodium berghei. In words: Antimalarial activity against GFP-transfected Plasmodium berghei ANKA infected in mouse assessed as reduction in parasitemia at 100 mg/kg, po administered as single dose measured after 72 hrs by flow cytometry. It counts as functional. Set-up: scale not given: the % may be the effect or the level left.
Series [12] in a line: Metabolic stability in mouse liver microsomes. In kind it is ADME, Microsome. The conditions noted are these: read-out: Stability. In short, it runs like this: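 In vitro metabolic stability was measured with a mouse liver microsomal preparation and expressed as intrinsic clearance in µl/(min mg).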
(In general: Microsomes from liver hold many membrane-bound enzymes, among them those of drug oxidation.)

For orientation: pIC50 means the IC50 on a negative log10 scale, so that one unit is a factor of ten. As to `Cc1cc(Nc2ccc(C(=O)N[C@@H](Cc3ccccc3)[C@H](O)CN[C@H](C)c3ccccc3)cc2)cc(C)n1`, the negative-log IC50 (pIC50) in the series with Plasmodium falciparum [1] was 8.05; in the series on Plasmodium falciparum [2] it was 8.06; in the series on Plasmodium falciparum [3], 6.70; with Plasmodium falciparum [4], 7.70; with Plasmodium falciparum [5], 7.64; with Plasmodium falciparum [6], 7.96. In addition, the pIC50 in the series with Plasmodium berghei [7] was 6.48. For the same molecule, the result in the series on Plasmodium berghei [8] and in the series with Plasmodium berghei [9] was Active.
On to `CCCN(CCC)Cc1cc(CNC[C@@H](O)[C@H](Cc2ccccc2)NC(=O)c2ccc(N3CCN(C)CC3)cc2)ccc1O`, for which the pIC50 was 7.89 in the series on Plasmodium falciparum [1]; 7.19 in the series with Plasmodium falciparum [2]; 7.16 in the series with Plasmodium falciparum [3]; 8.02 in the series on Plasmodium falciparum [4]; 7.38 in the series on Plasmodium falciparum [5]; 7.30 in the series on Plasmodium falciparum [6]. In addition, the pIC50 in the series with Plasmodium berghei [7] is 6.85. Further, the Survival in the series with Plasmodium berghei [10] is 7 days. For the same molecule, in the series with Plasmodium berghei [11], the Activity amounted to 87%. Besides, in [12], the microsomal CLint was 90 µL/min/mg.
With `C[C@@H](NC[C@@H](O)[C@H](Cc1ccccc1)NC(=O)c1ccc(N2CCN(C)CC2)cc1)c1ccccc1`, the negative-log IC50 (pIC50) in the series with Plasmodium falciparum [1] was 7.72; in the series with Plasmodium falciparum [2] it was 8.06; in the series on Plasmodium falciparum [3], less than 6.30; with Plasmodium falciparum [4], 7.49; in the series on Plasmodium falciparum [5] it was 8.07; with Plasmodium berghei [7], less than 6.30. Also, in [12], the microsomal CLint is 80 µL/min/mg.
For the molecule `Cc1cc(Nc2ccc(C(=O)N[C@@H](Cc3ccccc3)[C@H](O)CN[C@H](C)c3ccccc3)cc2)ccn1`, the pIC50 is 7.80 with Plasmodium falciparum [1]; 8.01 in the series with Plasmodium falciparum [2]; 6.76 with Plasmodium falciparum [3]; 7.59 with Plasmodium falciparum [4]; 7.54 in the series with Plasmodium falciparum [5]; 6.64 with Plasmodium berghei [7]. The Survival in the series with Plasmodium berghei [10] was 3 days. For the same molecule, in the series with Plasmodium berghei [11], the Activity worked out at 33%. Moreover, the microsomal CLint in [12] was 69 µL/min/mg. In addition, the outcome with Plasmodium berghei [8] and with Plasmodium berghei [9] was Active.
As to `C[C@@H](NC[C@@H](O)[C@H](Cc1ccccc1)NC(=O)c1ccc(Nc2ccc(CN3CCCCC3)c(O)c2)cc1)c1ccccc1`, the pIC50 was 8.44 with Plasmodium falciparum [2]; 7.60 in the series with Plasmodium falciparum [3]; 8.48 in the series with Plasmodium falciparum [5]; greater than 8.11 with Plasmodium falciparum [6]; 6.76 with Plasmodium berghei [7]. Besides, the microsomal CLint in series [12] stood at 415 µL/min/mg.
Consider `C[C@@H](NC[C@@H](O)[C@H](Cc1ccccc1)NC(=O)c1ccc(N(C)c2ccncc2)cc1)c1ccccc1`, for which the pIC50 was 7.42 in the series on Plasmodium falciparum [1]; 7.68 with Plasmodium falciparum [2]; 6.60 in the series on Plasmodium falciparum [3]; 7.38 with Plasmodium falciparum [4]; 7.46 in the series with Plasmodium falciparum [5]; 7.57 with Plasmodium falciparum [6]. In addition, the negative-log IC50 (pIC50) in the series on Plasmodium berghei [7] is less than 6.30. Further, the microsomal CLint in [12] was 180 µL/min/mg. Further, the outcome in the series with Plasmodium berghei [8] and in the series with Plasmodium berghei [9] was Active.
For the molecule `C[C@@H](NC[C@@H](O)[C@H](Cc1ccccc1)NC(=O)c1ccc(Nc2ccncc2)cc1)c1ccccc1`, the pIC50 in the series on Plasmodium falciparum [1] is 7.57; in the series with Plasmodium falciparum [2] it was 7.70; in the series on Plasmodium falciparum [3], 6.77; in the series on Plasmodium falciparum [4], 7.32; with Plasmodium falciparum [5], 7.44; in the series on Plasmodium falciparum [6], 7.59. The pIC50 in the series on Plasmodium berghei [7] is 6.51. For the same molecule, the microsomal CLint in series [12] was determined as 112 µL/min/mg. The result in the series on Plasmodium berghei [8] and in the series on Plasmodium berghei [9] was Active.
